# PDI inh: inhibitors of human protein disulfide isomerase | PDI insulin aggregation turbidity, A650, 90 min | inhibition, % at 10 µM | 350,000 compounds, 0.052% hits | AID 588391;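 active = mean inhibition across replicates of 30% or more, whatever share of single replicates reach that level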
# GSIS activator: GLuc luminescence reporter in INS-1E cells, primary screen for activators of glucose-dependent secretion of insulin. INS-1E GLuc reporter insulin secretion, 2-3 h. activation, % at 16.6 µM. 370,000 compounds, 0.61% hits;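 active = lowest replicate activation of at least 40%, so every replicate reaches that level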
# SIRT5 block: inhibitors of human sirtuin-5 desuccinylase | Q9NXA8 | Purified SirT5, succinyl-peptide AMC, trypsin-coupled fluorescence | inhibition, % at 15 µM | 330,000 compounds, 1.1% hits; in the data active = inhibition above about 15%
# ERp5 inh: ERp5 (human) disulfide isomerase inhibition. Q15084. ERp5 insulin aggregation, absorbance 650 nm, 90 min. inhibition, % at 9.99 µM. 350,000 compounds, 0.05% hits. AID 651711;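 active = mean replicate inhibition above about 25%, with every replicate also reaching it, limit read from the data, passing the limit was not always enough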
# Target sequence (Q15084 whole entry, looked up): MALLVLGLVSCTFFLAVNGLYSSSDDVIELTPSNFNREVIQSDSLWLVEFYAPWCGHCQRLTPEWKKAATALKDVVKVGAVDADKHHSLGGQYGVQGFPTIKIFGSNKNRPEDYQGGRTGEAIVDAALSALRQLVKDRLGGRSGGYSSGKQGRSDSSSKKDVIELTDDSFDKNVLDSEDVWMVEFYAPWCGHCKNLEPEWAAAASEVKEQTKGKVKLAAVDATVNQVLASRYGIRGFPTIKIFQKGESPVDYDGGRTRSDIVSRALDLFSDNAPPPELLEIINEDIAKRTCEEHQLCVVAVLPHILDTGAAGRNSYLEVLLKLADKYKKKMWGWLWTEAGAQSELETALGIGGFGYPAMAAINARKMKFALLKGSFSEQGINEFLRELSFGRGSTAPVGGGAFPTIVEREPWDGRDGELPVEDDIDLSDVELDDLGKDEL
# S100A4 inh HTS: S100A4-myosin IIA interaction inhibition | P26447 | S100A4/TAMRA-MyoIIA peptide fluorescence polarization | inhibition, % at 10.7 µM | 360,000 compounds, 0.14% hits;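 active = mean inhibition of at least 70% across replicates, with every replicate also reaching that level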
# Target sequence (P26447 whole entry, looked up): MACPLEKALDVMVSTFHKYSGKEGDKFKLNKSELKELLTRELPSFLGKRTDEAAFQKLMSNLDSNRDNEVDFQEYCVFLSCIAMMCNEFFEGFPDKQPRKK
#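 Material: S100A4 monomer protein | Medium: HEPES pH 7.2 with CaCl2, KCl, NaCl, DTT, Triton | Reagent: Labelled myosin peptide probe, 5 nM | Doses: One dose per compound | Times: 5 min incubation before reading | Benchmarks: Neutral control DMSO, positive control TFP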
# Hits are given with their value; - = inactive; ? = inconclusive; . = not tested or not shown. The list is not random: actives were taken first. Their share in the collection is about 1.5%.
SMILES,PDI inh,GSIS activator,SIRT5 block,ERp5 inh,S100A4 inh HTS
O=C(c1cccnc1)N1CC[C@@H]2[C@@H](CO)Nc3ccc(C4=CCCCC4)cc3[C@@H]21,.,-,17,-,-
C[C@@H]1CN([C@@H](C)CO)S(=O)(=O)c2ccc(C3=CCCCC3)cc2O[C@H]1CN(C)C(=O)Cc1ccncc1,.,-,-,-,-
CCN(C[C@H]1N[C@@](Cc2ccccc2)(C(=O)OC)[C@H]2C(=O)N(C)C(=O)[C@@H]12)C(=O)Nc1ccc(C(F)(F)F)cc1,-,-,28,-,-
OC(c1ccccc1)(c1ccccc1)C1CCN(CCCOc2ccc(-c3ccc(F)cc3F)cc2)CC1,.,249,-,-,-
N=C1/C(=C/c2ccco2)C(=O)N=C2SC(CC(=O)N3CCCC3)=NN12,-,-,19.5,-,-
CN(C)CC(=O)Nc1ccc2c(c1)[C@@H]1C[C@@H](CC(=O)NCc3cccnc3)O[C@@H](CO)[C@@H]1O2,.,-,-,-,-
CN(C)C(=O)c1cccc(-c2ccc([C@@H]3[C@H]4CN(C(=O)C5CCC5)CC(=O)N4[C@H]3CO)cc2)c1,.,-,-,-,-
CC(C)(C)[S@](=O)N1Cc2cc(C(=O)N3CCCCC3)nc(-c3cccc(-c4ccc(F)cc4)c3)c2[C@@H]1CCO,.,-,-,-,-
COc1ccc(S(=O)(=O)Nc2ccc3c(c2)C(=O)N([C@@H](C)CO)C[C@H](C)[C@H](CN(C)S(=O)(=O)c2ccc(Cl)cc2)OCCCC[C@@H](C)O3)cc1,.,-,22,-,-
C[C@H]1CN([C@@H](C)CO)C(=O)Cc2cc(N(C)C)ccc2O[C@@H]1CN(C)C(=O)Nc1ccc(F)cc1,.,-,.,-,-
O=C1C2=C(NC(=S)NC2c2ccc(Cl)cc2)NC(c2ccc(Cl)cc2)N1c1ccc(Cl)cc1 (stereo not drawn),-,.,.,.,.
COC(=O)C[C@@H]1CC[C@H]2[C@H](COc3ccc(NS(=O)(=O)c4ccc(C)cc4)cc3C(=O)N2C)O1,.,-,-,-,101
C[C@@H]1CN([C@H](C)CO)C(=O)c2cc(NS(=O)(=O)c3ccccc3)ccc2O[C@@H](C)CCCCO[C@@H]1CN(C)S(=O)(=O)c1ccc(Cl)cc1,.,-,-,-,-
CCCC#Cc1cnc2c(c1)C(=O)N([C@H](C)CO)C[C@@H](C)[C@@H](CN(C)Cc1ccc(C(=O)O)cc1)O2,.,-,-,-,-
C[C@@H]1CN([C@@H](C)CO)S(=O)(=O)c2ccc(C#CC(C)(C)O)cc2O[C@H]1CN(C)Cc1ccc(F)cc1,.,-,18,-,-
Cc1ccccc1S(=O)(=O)N(C)C[C@@H]1OCc2ccccc2-c2c(n(C)c3ccccc23)C(=O)N([C@@H](C)CO)C[C@@H]1C,.,-,-,-,-
C[C@@H]1CN([C@@H](C)CO)C(=O)c2cc(NC(=O)c3ccccc3)ccc2O[C@@H](C)CCCCO[C@H]1CN(C)C(=O)Nc1cccc2ccccc12,.,-,-,-,?
COc1ccc(/C=C2/SC(=O)N(NS(=O)(=O)c3ccccc3)C2=S)cc1OC,-,49,-,-,-
CCN1CCN(CCCNC(=O)c2ccc(/C=C3/Sc4ccccc4N(Cc4ccccc4F)C3=O)cc2)CC1,-,100,-,-,-
O=C(C[C@@H]1CC[C@@H]2[C@H](COC[C@@H](O)CN2Cc2cc(F)ccc2F)O1)NCc1ccccc1,.,-,-,-,-
O=C(COc1ccccc1)N/N=C/c1ccc2c(c1)OCO2,-,-,21,-,-
COc1ccc(C2c3ccc(O)cc3Oc3ncn(Cc4ccco4)c(=N)c32)cc1OC (stereo not drawn),33,-,-,-,-
CC(=O)Cc1nsc(NC(=O)c2ccc(Br)o2)n1,-,-,-,-,-
O=C(C[C@H]1C[C@@H]2c3cc(NC(=O)NC4CCCC4)ccc3O[C@@H]2[C@@H](CO)O1)NCc1ccc(Cl)cc1,.,-,-,98,-
O=C(c1ccco1)N1N=C(C2CCCCC2)CC1(O)C(F)(F)F (stereo not drawn),-,52,-,-,-
SMILES,PDI inh,GSIS activator,SIRT5 block,ERp5 inh,S100A4 inh HTS
CS(=O)(=O)N1C[C@H](O)COC[C@H]2O[C@@H](CC(=O)NC3Cc4ccccc4C3)CC[C@@H]21,.,-,-,-,-
c1ccc(Cc2nc3ccccc3s2)cc1,-,-,-,-,-
COc1ccc(S(=O)(=O)Nc2ccc3c(c2)C(=O)N([C@H](C)CO)C[C@H](C)[C@H](CN(C)S(=O)(=O)c2ccc(Cl)cc2)OCCCC[C@@H](C)O3)cc1,.,-,-,-,-
O=C1CSC(c2cccc(O)c2)N1Cc1ccccc1 (stereo not drawn),-,42,-,-,-
NC(=O)c1ccsc1NC(=O)COC(=O)CNC(=O)c1ccc(Cl)cc1,-,49.9,-,-,-
C[C@@H]1CCCCO[C@@H](CN(C)Cc2ccccc2)[C@@H](C)CN([C@@H](C)CO)C(=O)c2cc(NS(=O)(=O)c3ccc(Cl)cc3)ccc2O1,.,-,18,-,-
O=C(COC(=O)/C=C/c1ccc(S(=O)(=O)N2CCOCC2)cc1)NCc1ccc(Cl)cc1,-,-,25,-,-
COc1cccc(S(=O)(=O)N[C@H]2CC[C@H](CCNC(=O)Cc3ccncc3)O[C@@H]2CO)c1,.,-,16,-,-
O=C(C[C@@H]1CC[C@@H]2[C@H](COC[C@@H](O)CN2Cc2cccc(Cl)c2)O1)N1CCCCC1,.,-,-,-,-
COc1ccc(S(=O)(=O)Nc2ccc3c(c2)C(=O)N([C@@H](C)CO)C[C@H](C)[C@H](CN(C)S(=O)(=O)c2ccc(Cl)cc2)OCCCC[C@H](C)O3)cc1,.,-,-,-,-
COc1ccc(NC(=O)CN(C)C(=O)C2CC(=O)N(c3ccc4c(c3)OCCO4)C2)cc1 (stereo not drawn),-,-,-,-,154
CO[C@@H]1CN(C)C(=O)c2ccc(NC(C)=O)cc2OC[C@H](C)N(Cc2cc(F)ccc2F)C[C@@H]1C,.,-,-,-,105
Clc1ccccc1CN1CCN(/N=C/C=C\c2ccco2)CC1,-,-,28,-,-
CNc1nc(Nc2ccc(Br)cc2)nc(N)c1[N+](=O)[O-],-,50,.,.,.
COc1ccccc1-c1ccc2c(c1)O[C@@H](CN(C)S(=O)(=O)c1ccc(C)cc1)[C@H](C)CN([C@@H](C)CO)S2(=O)=O,.,-,-,-,-
Cc1noc(C)c1S(=O)(=O)Nc1ccc2c(c1)C(=O)N([C@H](C)CO)C[C@@H](C)[C@H](CN(C)Cc1ccc(Cl)c(Cl)c1)OCCCC[C@@H](C)O2,.,-,17,-,-
CCOc1cc(/C=N/NC(=O)C(C)Sc2ccccn2)ccc1O (stereo not drawn),-,70,.,.,.
CC=Cc1ccc2n(c1=O)C[C@H]1[C@H](CO)[C@@H](C(=O)NCc3ccncc3)N(Cc3ccncc3)[C@@H]21 (mixture of isomers),.,-,-,-,-
C[C@H]1CN([C@@H](C)CO)C(=O)c2cccc(N(C)C)c2O[C@@H]1CN(C)Cc1ccc(Oc2ccccc2)cc1,.,-,-,-,-
O=C(C[C@H]1CC[C@H]2[C@@H](COC[C@@H](O)CN2Cc2cccc(Cl)c2)O1)N1CCCCC1,.,-,19,-,-
CCCC#Cc1cnc2c(c1)C(=O)N([C@@H](C)CO)C[C@H](C)[C@H](CN(C)C(=O)c1ccccc1)O2,.,-,-,-,-
O=C(Nc1ccc(F)cc1)N1C[C@@H]2[C@H](c3ccccc31)[C@@H](CO)N2C(=O)c1ccc(F)cc1,.,-,.,.,.
Cc1onc(-c2ccccc2)c1C(=O)Nc1ccc(N2CCOCC2)cc1,-,.,.,.,.

# From PubChem BioAssay
